{
  "source": "paper PMC3356144",
  "about": "(Frontiers in Oncology, 2011)",
  "key": {"[1]": {"target": "MLCP purified from pig aorta smooth muscle (Sus scrofa, UniProt P61292)", "sequence (P61292 2-327 limits assumed)": "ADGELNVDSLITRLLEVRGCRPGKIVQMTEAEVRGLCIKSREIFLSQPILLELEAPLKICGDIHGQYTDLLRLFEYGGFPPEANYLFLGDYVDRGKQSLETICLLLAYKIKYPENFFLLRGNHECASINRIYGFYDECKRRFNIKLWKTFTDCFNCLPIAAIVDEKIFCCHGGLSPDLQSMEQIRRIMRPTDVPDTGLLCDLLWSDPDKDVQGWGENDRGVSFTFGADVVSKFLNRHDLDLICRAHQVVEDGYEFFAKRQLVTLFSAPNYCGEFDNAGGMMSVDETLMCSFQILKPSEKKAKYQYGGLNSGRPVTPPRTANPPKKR", "assay": "MLCP/32P-MLC dephosphorylation inhibition assay", "type": "biochemical", "how_it_was_run": "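MLCP purified from pig aorta (PP1C plus truncated 60-kDa MYPT1). Substrate was chicken gizzard LC20 pre-labelled with [γ-32P]ATP. Reaction: 0.5 μM 32P-LC20, 50 nM MLCP, 0.1 nM okadaic acid, 1 mM DTT, 0.03% Brij35, 25 mM MOPS pH 7.0, with varied compound. Run 10 min at 30°C, stopped with TCA/BSA, released 32P counted. No-enzyme set as 0% and uninhibited as 100%; duplicates; IC50 by nonlinear regression.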"}, "PC-3 cells [2]": {"system": "PC-3 cells", "assay": "Chemotaxis assay", "type": "cell-based, human", "settings": "IGF-1 attractant", "how_it_was_run": "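96-well Boyden chamber with 8-μm porous membrane. 200,000 PC-3 cells per upper well in serum-free medium with test compound. Lower wells held IGF-1 plus the same compound concentration; serum-free medium served as negative control. Incubated overnight at 37°C, 5% CO2. Membrane fixed and Diff-Quik stained, upper-surface cells scraped off, absorbance read at 595 nm; n = 5, mean ± SEM.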"}, "CWR22Rv1 cells [3]": {"system": "CWR22Rv1 cells", "assay": "Growth inhibition", "type": "cell-based", "settings": "Homo sapiens, CWR22Rv1, 48 h, CWR22Rv1 (CWR), 48 h treatment", "how_it_was_run": "(§1)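 LNCaP seeded at 20,000 cells/well overnight in RPMI with 10% FBS, 1% L-glutamine, 1% pen/strep and 0.1 nM DHT. CWR22Rv1 (20,000/well), DU145 and PC-3 (5,000/well) seeded in the same medium without DHT. Treated with test compound in serum-free medium, five wells per concentration, for 48 h; vehicle was 0.001% DMSO. Viability read by WST-8 after 2 h at 450 nm (reference 655 nm). Initial-plating value subtracted, percent growth versus control calculated, GI50 derived; n = 5, SEM.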"}, "PC-3 cells [4]": {"system": "PC-3 cells", "assay": "Cellular morphology after treatment", "type": "cell-based, human", "settings": "PC-3, 1 μM, 24 h"}, "PC-3 cells [5]": {"system": "PC-3 cells", "assay": "Cell cycle analysis by FACS, PC-3", "type": "cell-based, human", "settings": "1 μM", "how_it_was_run": "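PC-3 seeded at 200,000 cells/well in six-well plates overnight, then serum-starved 24 h. Treated with 1 μM test compound; controls kept in serum-free medium. Incubated 6, 24 or 48 h, then trypsinized, ethanol-fixed and analysed for cell-cycle distribution by FACS. Values averaged from three independent experiments.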"}, "LNCaP cells [6]": {"system": "LNCaP cells", "assay": "BrdU uptake assay, LNCaP", "type": "cell-based, human", "settings": "1 μM, 24 h", "how_it_was_run": "(§2)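 Cells seeded overnight in six-well plates: LNCaP 500,000/well, DU145 and PC-3 200,000/well. Treated with 1 μM test compound in serum-free medium for 24 h, then BrdU pulsed 1 h. Cells trypsinized, fixed in 4% formaldehyde 10 min, permeabilized, and labelled with FITC anti-BrdU 1 h at 25°C. Analysed by flow cytometry against untreated control; n = 3, mean ± SEM.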"}, "PC-3 cells [7]": {"system": "PC-3 cells", "assay": "Growth inhibition", "type": "cell-based", "settings": "Homo sapiens, PC-3, 48 h, PC-3, 48 h treatment", "how_it_was_run": "as §1"}, "PC-3 cells [8]": {"system": "PC-3 cells", "assay": "BrdU uptake assay, PC-3", "type": "cell-based, human", "how_it_was_run": "as §2"}, "DU145 cells [9]": {"system": "DU145 cells", "assay": "Growth inhibition", "type": "cell-based", "settings": "Homo sapiens, DU-145, 48 h, DU145, 48 h treatment", "how_it_was_run": "as §1"}, "LNCaP cells [10]": {"system": "LNCaP cells", "assay": "Cell cycle analysis by FACS, LNCaP", "type": "cell-based, human"}, "CWR22Rv1 cells [11]": {"system": "CWR22Rv1 cells", "assay": "Cell cycle analysis by FACS, CWR22RV1", "type": "cell-based, human", "settings": "CWR22RV1, 24 h"}, "DU145 cells [12]": {"system": "DU145 cells", "assay": "BrdU uptake assay, DU145", "type": "cell-based, human", "settings": "DU145, 1 μM, 24 h", "how_it_was_run": "as §2"}, "Solubility": {"assay": "Solubility", "type": "physicochemical"}, "LNCaP cells [13]": {"system": "LNCaP cells", "assay": "Growth inhibition", "type": "cell-based, human", "how_it_was_run": "as §1"}, "LNCaP cells [14]": {"system": "LNCaP cells", "assay": "Analysis of actin disruption", "type": "cell-based, human", "settings": "2 h, 250 nM up to highest dose 5 μM", "how_it_was_run": "(§3)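 PC-3 seeded at 100,000 cells/dish in RPMI with 10% FBS and left to adhere 48 h. LNCaP seeded at 200,000 cells/dish and left 24 h in RPMI with 10% FBS and 0.1 nM DHT. Medium replaced with test compound (250 nM–5 μM) for 2 h. Cells fixed in 4% formaldehyde 10 min, permeabilized with 0.1% Triton X-100 30 min, stained with Alexa Fluor–phalloidin 10 min, then imaged against untreated controls.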"}, "PC-3 cells [15]": {"system": "PC-3 cells", "assay": "Analysis of actin disruption", "type": "cell-based, human", "how_it_was_run": "as §3"}, "[16]": {"system": "human prostate cancer tissue", "assay": "Displacement of 17e staining of prostate tissue by calyculin A", "type": "binding", "settings": "calyculin A 1 μM pretreatment 10 min, then 17e 10 μM 1 h", "how_it_was_run": "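Serial sections of human prostate tissue. One section stained with 10 μM test compound for 1 h. The adjacent section was pretreated with 1 μM calyculin A for 10 min before the same staining. Compound fluorescence intensity imaged and compared between paired sections.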"}},
  "note": "“Also recorded” adds a separate entry of the source.",
  "data": [
    {"compound": "COc1ccc(-c2csc(N=C(N)N)n2)cc1", "note": "[13m, N-[4-(4-methoxy-phenyl)-thiazol-2-yl]-guanidine]", "values": [
      {"measurement": "IC50", "setting": "[1]", "value": 840, "unit": "µM"}
    ]},
    {"compound": "Nc1nc(-c2ccc(OC(=O)c3ccc(-c4ccccc4)cc3)cc2)cs1", "note": "[14a, biphenyl-4-carboxylic acid 4-(2-amino-thiazol-4-yl)-phenyl ester]", "values": [
      {"measurement": "IC50", "setting": "[1]", "value": 485, "unit": "µM"}
    ]},
    {"compound": "CN(C)c1cccc2c(S(=O)(=O)Oc3ccc(-c4csc(NC(=N)N)n4)cc3)cccc12", "note": "[17e, 5-dimethylamino-naphthalene-1-sulfonic acid 4-(2-guanidino-thiazol-4-yl)-phenyl ester]", "values": [
      {"measurement": "Migration of PC-3 cells", "setting": "PC-3 cells [2]; 3 μM", "value": "reduced to the same level as wells that contained only serum free media"},
      {"measurement": "Migrated cells compared with IGF-1 alone", "setting": "PC-3 cells [2]; 5 μM", "value": "three times fewer cells"},
      {"measurement": "Migration of PC-3 cells through the membrane", "setting": "PC-3 cells [2]; increasing drug concentrations", "value": "dose dependent decrease"},
      {"measurement": "GI50", "setting": "CWR22Rv1 cells [3]", "value": "~0.5", "unit": "µM"},
      {"measurement": "Cellular morphology", "setting": "PC-3 cells [4]", "value": "became more spherical"},
      {"measurement": "Cell cycle effect", "setting": "PC-3 cells [5]; 6 h", "value": "increased S and G2/M populations"},
      {"measurement": "Cell cycle effect", "setting": "PC-3 cells [5]; 24 h", "value": "complete cell cycle arrest in the G2/M phase"},
      {"measurement": "Cell death (SubG1 population)", "setting": "PC-3 cells [5]; 48 h", "value": "increase in cells death"},
      {"measurement": "Cell cycle effect (G2/M arrest persistence)", "setting": "PC-3 cells [5]; through 48 h", "value": "continued unchanged"},
      {"measurement": "DNA synthesis (BrdU incorporation)", "setting": "LNCaP cells [6]", "value": "unaffected"},
      {"measurement": "GI50", "setting": "PC-3 cells [7]", "value": "~0.5", "unit": "µM"},
      {"measurement": "Reduction in DNA synthesis as measured by BrdU uptake", "setting": "PC-3 cells [8]; PC-3", "value": 10, "unit": "fold"},
      {"measurement": "BrdU incorporation compared to control", "setting": "PC-3 cells [8]; PC-3, 1 μM, 24 h", "value": "~ 10%"},
      {"measurement": "GI50", "setting": "DU145 cells [9]", "value": "~0.5", "unit": "µM"},
      {"measurement": "Cell cycle effect", "setting": "LNCaP cells [10]", "value": "little change from control"},
      {"measurement": "Cell cycle effect", "setting": "CWR22Rv1 cells [11]", "value": "G2/M arrest"},
      {"measurement": "BrdU incorporation compared to control", "setting": "DU145 cells [12]", "value": "~ 40%"},
      {"measurement": "Solubility (relative)", "setting": "Solubility", "value": "higher solubility"},
      {"measurement": "GI50 of CRPC cell lines compared to AD prostate cells", "setting": "LNCaP cells [13]; CRPC lines (CWR22Rv1, DU145, PC-3) versus LNCaP", "value": "four-fold lower"},
      {"measurement": "GI50", "setting": "LNCaP cells [13]; Homo sapiens, LNCaP, 48 h, 48 h treatment", "value": "~2", "unit": "µM"},
      {"measurement": "F-actin disruption", "setting": "LNCaP cells [14]", "value": "did not show any disruption of the F-actin network; also recorded: no actin disruption; also recorded: did not demonstrate any F-actin disruption"},
      {"measurement": "Actin disruption compared to control", "setting": "PC-3 cells [15]; PC-3, 2 h, 250 nM, 1 μM and 5 μM", "value": "increasing amounts of actin disruption"},
      {"measurement": "Concentration at which actin disruption begins", "setting": "PC-3 cells [15]; PC-3, 2 h treatment", "value": 250, "unit": "nM"}
    ]},
    {"compound": "N=C(N)Nc1nc(-c2ccc(NC(=O)c3ccc4ccccc4c3)cc2)cs1", "note": "[13h, naphthalene-2-carboxylic acid [4-(2-guanidino-thiazol-4-yl)-phenyl]-amide]", "values": [
      {"measurement": "Solubility (relative)", "setting": "Solubility", "value": "much lower solubility than 17e"}
    ]},
    {"compound": "COC[C@@H]([C@H](O)[C@H](O)C(=O)NCC[C@H](C)c1nc(/C=C/C[C@@H]2O[C@]3(C[C@@H](O)[C@@H]2C)O[C@H]([C@H](C[C@H](O)[C@H](C)[C@H](O)[C@H](C)/C=C(C)/C(C)=C/C=C/C(C)=C\\C#N)OC)[C@H](OP(=O)(O)O)C3(C)C)co1)N(C)C", "note": "[calyculin A]", "values": [
      {"measurement": "Reduction in fluorescence intensity due to 17e (17e binding)", "setting": "[16]", "value": 60, "unit": "%"}
    ]},
    {"compound": "N=C(N)Nc1nc(-c2ccc(OC(=O)c3ccc(-c4ccccc4)cc3)cc2)cs1", "note": "[13a, biphenyl-4-carboxylic acid 4-(2-guanidino-thiazol-4-yl)-phenyl ester]", "values": [
      {"measurement": "IC50", "setting": "[1]", "value": 74, "unit": "µM"}
    ]},
    {"compound": "COc1cccc(-c2ccc(C(=O)Oc3ccc(-c4csc(NC(=N)N)n4)cc3)cc2)c1", "note": "[10a, 3′-methoxy-biphenyl-4-carboxylic acid 4-(2-guanidino-thiazol-4-yl)-phenyl ester]", "values": [
      {"measurement": "IC50", "setting": "[1]", "value": 12, "unit": "µM"},
      {"measurement": "Solubility (relative)", "setting": "Solubility", "value": "much lower solubility than 17e"}
    ]}
  ]
}
